Measurements reported in ChEMBL document CHEMBL1158114, “Acetylated flavanone glycosides from the rhizomes of Cyclosorus acuminatus” (2006).
Values after ≈ are worked out from the molar mass of the structure shown.

How the values were obtained:
Assay type in all cases: functional
[1] = test system: Streptococcus pneumoniae; assay: Antibacterial activity against Streptococcus pneumoniae ATCC 49619
In short: (§1)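 Twofold serial dilution method; reference laboratory ATCC strains used as test organisms: S. aureus 25923, E. coli 25922, S. pneumoniae 49619, H. influenzae 49247.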

[2] = test system: Haemophilus influenzae; assay: Antibacterial activity against Haemophilus influenzae ATCC 49247; in short: as §1
[3] = test system: Escherichia coli; assay: Antibacterial activity against Escherichia coli ATCC 25922; in short: as §1
[4] = test system: Staphylococcus aureus; assay: Antibacterial activity against Staphylococcus aureus ATCC 25923; in short: as §1

Row | SMILES | MIC [1] | MIC [2] | MIC [3] | MIC [4]
1 | CC(=O)OC[C@H]1O[C@@H](O[C@@H]2[C@@H](O)[C@H](C)O[C@@H](Oc3ccc(O)cc3[C@@H]3CC(=O)c4c(O)cc(O)cc4O3)[C@@H]2OC(C)=O)[C@H](OC(C)=O)[C@@H](O)[C@@H]1O | 32 µg/mL (≈ 44.3 µM) | 32 µg/mL (≈ 44.3 µM) | 64 µg/mL (≈ 88.6 µM) | 128 µg/mL (≈ 177 µM)
2 | CC(=O)OC[C@H]1O[C@@H](O[C@@H]2[C@@H](O)[C@H](C)O[C@@H](Oc3ccc(O)cc3[C@@H]3CC(=O)c4c(O)cc(O)cc4O3)[C@@H]2OC(C)=O)[C@H](O)[C@@H](O)[C@@H]1OC(C)=O | 32 µg/mL (≈ 44.3 µM) | 32 µg/mL (≈ 44.3 µM) | 64 µg/mL (≈ 88.6 µM) | 128 µg/mL (≈ 177 µM)
3 | CC(=O)OC[C@H]1O[C@@H](O[C@@H]2[C@@H](O)[C@H](C)O[C@@H](Oc3ccc(O)cc3[C@@H]3CC(=O)c4c(O)cc(O)cc4O3)[C@@H]2OC(C)=O)[C@H](O)[C@@H](OC(C)=O)[C@@H]1O | 32 µg/mL (≈ 44.3 µM) | 32 µg/mL (≈ 44.3 µM) | 64 µg/mL (≈ 88.6 µM) | 128 µg/mL (≈ 177 µM)
4 | C[C@@H]1O[C@@H](Oc2ccc(O)cc2[C@@H]2CC(=O)c3c(O)cc(O)cc3O2)[C@H](O)[C@H](O[C@@H]2O[C@H](CO)[C@@H](O)[C@H](O)[C@H]2O)[C@H]1O | 32 µg/mL (≈ 53.6 µM) | 32 µg/mL (≈ 53.6 µM) | 64 µg/mL (≈ 107 µM) | 128 µg/mL (≈ 215 µM)
5 | CC(=O)OC[C@H]1O[C@@H](O[C@@H]2[C@@H](O)[C@H](C)O[C@@H](Oc3ccc(O)cc3[C@@H]3CC(=O)c4c(O)cc(O)cc4O3)[C@@H]2OC(C)=O)[C@H](O)[C@@H](O)[C@@H]1O | 32 µg/mL (≈ 47 µM) | 32 µg/mL (≈ 47 µM) | 64 µg/mL (≈ 94 µM) | 128 µg/mL (≈ 188 µM)
6 | CC(=O)O[C@H]1[C@H](Oc2ccc(O)cc2[C@@H]2CC(=O)c3c(O)cc(O)cc3O2)O[C@@H](C)[C@H](O)[C@H]1O[C@@H]1O[C@H](CO)[C@@H](O)[C@H](O)[C@H]1O | 32 µg/mL (≈ 50.1 µM) | 32 µg/mL (≈ 50.1 µM) | 64 µg/mL (≈ 100 µM) | 128 µg/mL (≈ 200 µM)
7 | CC(=O)OC[C@H]1O[C@@H](O[C@@H]2[C@@H](O)[C@H](C)O[C@@H](Oc3ccc(O)cc3[C@@H]3CC(=O)c4c(O)cc(O)cc4O3)[C@@H]2OC(C)=O)[C@H](O)[C@@H](OC(C)=O)[C@@H]1OC(C)=O | 32 µg/mL (≈ 41.8 µM) | 32 µg/mL (≈ 41.8 µM) | 64 µg/mL (≈ 83.7 µM) | 128 µg/mL (≈ 167 µM)
8 | CC[C@H]1OC(=O)[C@H](C)[C@@H](O[C@H]2C[C@@](C)(OC)[C@@H](O)[C@H](C)O2)[C@H](C)[C@@H](O[C@@H]2O[C@H](C)C[C@H](N(C)C)[C@H]2O)[C@](C)(O)C[C@@H](C)CN(C)[C@H](C)[C@@H](O)[C@]1(C)O [AZITHROMYCIN] | 4 µg/mL (≈ 5.34 µM) | 8 µg/mL (≈ 10.7 µM) | 0.5 µg/mL (≈ 0.668 µM) | 0.5 µg/mL (≈ 0.668 µM)
9 | CC[C@H]1OC(=O)[C@H](C)[C@@H](O[C@H]2C[C@@](C)(OC)[C@@H](O)[C@H](C)O2)[C@H](C)[C@@H](O[C@@H]2O[C@H](C)C[C@H](N(C)C)[C@H]2O)[C@](C)(O)C[C@@H](C)C(=O)[C@H](C)[C@@H](O)[C@]1(C)O [ERYTHROMYCIN] | 64 µg/mL (≈ 87.2 µM) | 64 µg/mL (≈ 87.2 µM) | 0.25 µg/mL (≈ 0.341 µM) | 0.25 µg/mL (≈ 0.341 µM)
